# Data published in ChEMBL document CHEMBL1131301, “Tyrosine kinase inhibitors. 14. Structure-activity relationships for methylamino-substituted derivatives of 4-[(3-bromophenyl)amino]-6-(methylamino)-pyrido[3,4-d]pyrimidine (PD 158780), a potent and specific inhibitor of the tyrosine kinase activity of receptors for the EGF family of growth factors” (J Med Chem, 1998).
# Tests used:
# [1] = target: T1, Epidermal growth factor receptor (Homo sapiens, UniProt P00533); experiment: Inhibition of autophosphorylation of epidermal growth factor receptor in A431 cells in culture
# [2] = target: T1, Epidermal growth factor receptor; experiment: (§1) Inhibition of tyrosine/glutamic acid copolymer phosphorylation by epidermal growth factor receptor prepared of human A431
# Mus musculus [3] = experiment: Ratio of the median treated EGFR tumor mass (mg)/median control mass*100% in mice at 38 mg/kg dose, ip b.i.d. days 1-15 administration; format: functional; conditions: route intraperitoneal
# Method in brief: (§2)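 Nude mice (NCr nu/nu, 18-22 g) were randomized and implanted sc with tumor fragments in the right axilla on day 0. Tumor lines were A431 epidermoid, NIH 3T3 fibroblasts transfected with human EGFR, and MCF-7 breast. Dosing was ip or oral, by average cage weight, with 6 mice/dose group. Vehicle was 6% dimethylacetamide/94% 50 mM sodium lactate pH 4.0 (suspension), or isethionate salt in water.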
# Mus musculus [4] = experiment: Difference in days for treated (T) and control (C) EGFR tumor fragments to reach 750 mg in mice at 38 mg/kg ip dose, administration days 1-15; format: functional; conditions: route intraperitoneal
# Mus musculus [5] = experiment: Weight change of EGFR tumor bearing mice at 38 mg/kg ip dose, days 1-15 administration; format: functional; conditions: route intraperitoneal
# Mus musculus [6] = experiment: Net reduction in EGFR tumor burden between the first and last treatments in mice at 200 mg/kg peroral dose, days 1-15 administration; format: functional; conditions: route oral
# Method in brief: (§3)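 NCr nu/nu nude mice (18-22 g) were randomized and implanted sc with A431 epidermoid, human-EGFR-transfected NIH 3T3 fibroblast, or MCF-7 breast tumor fragments in the right axilla on day 0. Dosing was ip or oral, by average cage weight, with 6 mice per dose group. Log net cell kill is the net reduction in tumor burden between the first and last treatments.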
# [7] = (§4) Inhibition of Platelet-derived growth factor receptor (PDGFR)
# Mus musculus [8] = experiment: Ratio of treated and control EGFR median tumor mass*100% in mice at 200 mg/kg peroral dose, days 1-15 administration; format: functional; conditions: route oral; method in brief: as §2
# A-431 [9] = experiment: Weight change in A431 tumor bearing mice at 25 mg/kg ip dose, days 7-21 administration; format: functional; conditions: route intraperitoneal
# Mus musculus [10] = experiment: Net reduction in EGFR tumor burden between the first and last treatments in mice at 25 mg/kg ip dose, days 1-15 administration; format: functional; conditions: route intraperitoneal; method in brief: as §3
# Mus musculus [11] = experiment: Difference in days for treated (T) and control (C) EGFR tumor fragments to reach 750 mg in mice at 25 mg/kg ip dose, administration days 1-15; format: functional; conditions: route intraperitoneal
# Insulin receptor [12] = target: T2, Insulin receptor (Homo sapiens, UniProt P06213); experiment: (§5) Inhibition of insulin receptor(IR)
# [13] = target: Receptor tyrosine-protein kinase erbB-2 (Homo sapiens, UniProt P04626); experiment: Inhibition of heregulin-dependent autophosphorylation of ErbB2 receptor in MDA-MB-453 cells; format: functional, cell-based
# [14] = target: T3, Proto-oncogene tyrosine-protein kinase Src (Homo sapiens, UniProt P12931); experiment: (§6) Inhibition of c-Src tyrosine kinase
# [15] = target: T4, Fibroblast growth factor receptor (Homo sapiens, UniProt P22607+P11362+P22455+P21802); experiment: (§7) Inhibition of fibroblast growth factor receptor(FGFR); format: protein assay
# Mus musculus [16] = experiment: Weight change of EGFR tumor bearing mice at 200 mg/kg peroral dose, days 1-15 administration; format: functional, organism-based; parameters: dose 200 mg/kg
# Mus musculus [17] = experiment: Weight change of EGFR tumor bearing mice at 25 mg/kg ip dose, days 1-15 administration; conditions: route intraperitoneal
# [18] = target: T1, Epidermal growth factor receptor; experiment: Inhibition of EGF-dependent autophosphorylation of EGF-R in A431 cells
# A-431 [19] = experiment: Ratio of treated and control A431 median tumor mass*100% in mice at 25 mg/kg peroral dose, days 7-21 administration; format: functional; conditions: route intraperitoneal, in the assay text read “intraperitoneal” for “peroral”; method in brief: as §2
# A-431 [20] = experiment: Net reduction in A431 tumor burden between the first and last treatments in mice at 25 mg/kg ip dose, days 7-21 administration; format: functional; conditions: route intraperitoneal; method in brief: as §3
# A-431 [21] = experiment: Difference in days for treated (T) and control (C) A431 tumor fragments to reach 750 mg in mice at 25 mg/kg intraperitoneal dose, administration days 7-21
# Mus musculus [22] = experiment: Ratio of treated and control EGFR median tumor mass*100% in mice at 25 mg/kg ip dose, days 1-15 administration; format: functional; conditions: route intraperitoneal; method in brief: as §2
# [23] = target: T1, Epidermal growth factor receptor; experiment: as §1; remark: listed apart in the source
# Mus musculus [24] = experiment: Difference in days for treated (T) and control (C) EGFR tumor fragments to reach 750 mg in mice at 200 mg/kg peroral dose, administration days 1-15; format: functional; conditions: route oral
# [25] = Aqueous solubility ([…] degree C); format: physicochemical; conditions: for solubility: water, read-out: S
# A-431 [26] = experiment: Ratio of treated and control A431 median tumor mass*100% in mice at 100 mg/kg peroral dose, days 7-21 administration; format: functional; conditions: route oral; method in brief: as §2
# MCF7 [27] = experiment: Ratio of treated and control MCF-7 median tumor mass*100% in mice at 25 mg/kg ip dose, days 1-15 administration; format: functional; conditions: route intraperitoneal; method in brief: as §2
# A-431 [28] = experiment: Weight change in A431 tumor bearing mice at 75 mg/kg ip dose, days 7-21 administration; format: functional; conditions: route intraperitoneal
# Mus musculus [29] = experiment: Net reduction in EGFR tumor burden between the first and last treatments in mice at 400 mg/kg peroral dose, days 1-15 administration; format: functional; conditions: route oral; method in brief: as §3
# MCF7 [30] = experiment: Difference in days for treated (T) and control (C) MCF-7 tumor fragments to reach 750 mg in mice at 50 mg/kg ip dose, administration days 1-15; format: functional; conditions: route intraperitoneal
# Mus musculus [31] = experiment: Difference in days for treated (T) and control (C) EGFR tumor fragments to reach 750 mg in mice at 400 mg/kg peroral dose, administration days 1-15; format: functional; conditions: route oral
# A-431 [32] = experiment: Difference in days for treated (T) and control (C) A431 tumor fragments to reach 750 mg in mice at 100 mg/kg peroral dose, administration days 7-21; format: functional; conditions: route oral
# MCF7 [33] = experiment: Net reduction in MCF-7 tumor burden between the first and last treatments in mice at 25 mg/kg ip dose, days 1-15 administration; format: functional; conditions: route intraperitoneal; method in brief: as §3
# Mus musculus [34] = experiment: Net reduction in EGFR tumor burden between the first and last treatments in mice at 38 mg/kg ip dose, days 1-15 administration; format: functional; conditions: route intraperitoneal; method in brief: as §2
# A-431 [35] = experiment: Ratio of treated and control A431 median tumor mass*100% in mice at 75 mg/kg dose
# Mus musculus [36] = experiment: Ratio of treated and control EGFR median tumor mass*100% in mice at 400 mg/kg peroral dose, days 1-15 administration; format: functional; conditions: route oral; method in brief: as §2
# MCF7 [37] = experiment: Weight change in MCF-7 tumor bearing mice at 25 mg/kg ip dose, days 1-15 administration; format: functional; conditions: route intraperitoneal
# MCF7 [38] = experiment: Ratio of treated and control MCF-7 median tumor mass*100% in mice at 50 mg/kg ip dose, days 1-15 administration; format: functional; conditions: route intraperitoneal; method in brief: as §2
# SK-OV-3 [39] = experiment: Ratio of treated and control SKOV-3 median tumor mass*100% in mice at 30 mg/kg ip dose, days 10-14,17-21,24-28 administration; format: functional; conditions: route intraperitoneal
# Mus musculus [40] = experiment: Weight change of EGFR tumor bearing mice at 400 mg/kg peroral dose, days 1-15 administration; format: functional
# A-431 [41] = experiment: Weight change in A431 tumor bearing mice at 100 mg/kg peroral dose, days 7-21 administration; format: functional; conditions: route oral
# A-431 [42] = experiment: Difference in days for treated (T) and control (C) A431 tumors to reach 750 mg in mice at 75 mg/kg ip dose, days 7-21 administration; format: functional; conditions: route intraperitoneal; method in brief: as §2
# SK-OV-3 [43] = experiment: Weight change in SKOV-3 tumor bearing mice at 30 mg/kg ip dose, days 10-14,17-21,24-28 administration; format: functional; conditions: route intraperitoneal
# Mus musculus [44] = experiment: Ratio of treated and control EGFR median tumor mass*100% in mice at 38 mg/kg ip dose, days 1-15 administration; format: functional; conditions: route intraperitoneal; method in brief: as §2
# SK-OV-3 [45] = experiment: Difference in days for treated (T) and control (C) SKOV-3 tumor fragments to reach 750 mg in mice at 30 mg/kg ip dose, administration days 10-14,17-21,24-28; format: functional; conditions: route intraperitoneal
# MCF7 [46] = experiment: Weight change in MCF-7 tumor bearing mice at 50 mg/kg ip dose, days 1-15 administration; format: functional, organism-based; parameters: dose 50 mg/kg
# MCF7 [47] = experiment: Difference in days for treated (T) and control (C) MCF-7 tumor fragments to reach 750 mg in mice at 25 mg/kg ip dose, administration days 1-15; format: functional; conditions: route intraperitoneal
# Mus musculus [48] = experiment: Weight change of EGFR tumor bearing mice at 25 mg/kg ip dose, days 1-15 administration; format: functional; conditions: route intraperitoneal
# Mus musculus [49] = experiment: Log net cell kill of A431 tumor bearing mice at 25 mg/kg intraperitoneal dose, days 7-21 administration
# [50] = as §4; format: functional
# Insulin receptor [51] = target: T2, Insulin receptor; experiment: as §5; format: functional
# [52] = target: T4, Fibroblast growth factor receptor; experiment: as §7; format: functional
# [53] = target: T3, Proto-oncogene tyrosine-protein kinase Src; experiment: as §6; format: functional
# Chain of Receptor tyrosine-protein kinase erbB-2 (P04626 whole entry): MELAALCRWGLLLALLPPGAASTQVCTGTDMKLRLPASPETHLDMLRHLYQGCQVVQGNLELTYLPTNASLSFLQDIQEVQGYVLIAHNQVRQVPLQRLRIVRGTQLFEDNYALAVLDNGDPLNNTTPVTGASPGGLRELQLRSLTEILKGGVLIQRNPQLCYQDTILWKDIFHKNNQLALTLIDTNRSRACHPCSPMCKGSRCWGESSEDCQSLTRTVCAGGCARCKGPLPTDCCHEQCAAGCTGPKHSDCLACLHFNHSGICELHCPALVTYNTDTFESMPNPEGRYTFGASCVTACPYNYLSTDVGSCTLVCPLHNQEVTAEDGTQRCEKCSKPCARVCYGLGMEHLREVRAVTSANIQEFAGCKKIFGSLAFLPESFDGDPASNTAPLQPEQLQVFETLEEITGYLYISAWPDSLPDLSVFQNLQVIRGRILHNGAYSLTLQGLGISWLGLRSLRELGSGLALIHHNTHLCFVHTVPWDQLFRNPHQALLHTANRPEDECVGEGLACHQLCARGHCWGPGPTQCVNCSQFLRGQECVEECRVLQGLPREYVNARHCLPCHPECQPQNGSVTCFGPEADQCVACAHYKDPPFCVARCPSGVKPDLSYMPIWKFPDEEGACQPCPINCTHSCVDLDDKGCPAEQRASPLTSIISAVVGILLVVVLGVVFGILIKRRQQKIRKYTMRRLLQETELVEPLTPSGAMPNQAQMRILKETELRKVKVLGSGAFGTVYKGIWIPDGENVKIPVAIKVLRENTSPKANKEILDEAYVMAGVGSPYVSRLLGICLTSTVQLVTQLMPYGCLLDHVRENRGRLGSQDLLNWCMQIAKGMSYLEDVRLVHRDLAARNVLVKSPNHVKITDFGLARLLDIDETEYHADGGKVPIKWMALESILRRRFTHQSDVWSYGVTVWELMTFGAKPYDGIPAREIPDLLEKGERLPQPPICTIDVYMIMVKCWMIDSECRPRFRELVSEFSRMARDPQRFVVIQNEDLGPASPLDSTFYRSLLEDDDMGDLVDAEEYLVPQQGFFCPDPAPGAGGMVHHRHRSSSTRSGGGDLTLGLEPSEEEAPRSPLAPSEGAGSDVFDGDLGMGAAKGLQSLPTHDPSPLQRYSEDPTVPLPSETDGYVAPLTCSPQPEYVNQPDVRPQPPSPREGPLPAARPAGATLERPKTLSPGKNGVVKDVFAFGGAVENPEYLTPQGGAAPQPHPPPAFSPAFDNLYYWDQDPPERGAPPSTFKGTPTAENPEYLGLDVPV
# T1 sequence (P00533 whole entry): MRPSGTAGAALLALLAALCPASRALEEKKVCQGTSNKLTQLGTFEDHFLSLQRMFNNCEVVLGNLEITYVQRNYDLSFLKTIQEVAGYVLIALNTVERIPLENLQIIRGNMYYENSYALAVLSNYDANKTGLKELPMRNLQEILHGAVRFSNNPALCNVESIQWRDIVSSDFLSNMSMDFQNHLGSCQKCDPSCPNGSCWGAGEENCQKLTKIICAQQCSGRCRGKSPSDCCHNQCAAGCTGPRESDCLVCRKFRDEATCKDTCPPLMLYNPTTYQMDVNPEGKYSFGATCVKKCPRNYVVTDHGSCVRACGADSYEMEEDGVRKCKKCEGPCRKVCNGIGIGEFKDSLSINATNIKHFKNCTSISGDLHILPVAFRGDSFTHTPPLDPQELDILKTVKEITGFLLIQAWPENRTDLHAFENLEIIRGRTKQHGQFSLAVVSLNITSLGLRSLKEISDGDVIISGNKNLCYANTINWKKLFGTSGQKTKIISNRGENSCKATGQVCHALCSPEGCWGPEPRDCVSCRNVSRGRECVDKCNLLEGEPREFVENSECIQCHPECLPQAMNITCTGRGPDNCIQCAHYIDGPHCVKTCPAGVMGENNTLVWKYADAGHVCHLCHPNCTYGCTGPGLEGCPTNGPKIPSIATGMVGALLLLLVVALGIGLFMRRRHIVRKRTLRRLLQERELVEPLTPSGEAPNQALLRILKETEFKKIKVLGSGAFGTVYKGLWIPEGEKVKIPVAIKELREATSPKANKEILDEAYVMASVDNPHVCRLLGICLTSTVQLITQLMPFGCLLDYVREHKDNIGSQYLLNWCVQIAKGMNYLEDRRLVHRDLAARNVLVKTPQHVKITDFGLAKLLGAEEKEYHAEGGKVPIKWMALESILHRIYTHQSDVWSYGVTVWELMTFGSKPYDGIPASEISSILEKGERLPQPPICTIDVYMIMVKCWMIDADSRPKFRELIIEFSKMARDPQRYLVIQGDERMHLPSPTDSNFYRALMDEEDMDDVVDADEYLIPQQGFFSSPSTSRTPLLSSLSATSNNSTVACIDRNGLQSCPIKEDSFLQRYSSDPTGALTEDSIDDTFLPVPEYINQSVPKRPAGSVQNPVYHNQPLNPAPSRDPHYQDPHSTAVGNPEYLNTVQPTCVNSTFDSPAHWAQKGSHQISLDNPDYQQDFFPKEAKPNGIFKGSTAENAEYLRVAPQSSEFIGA
# T2 sequence (P06213 28-758 limits assumed): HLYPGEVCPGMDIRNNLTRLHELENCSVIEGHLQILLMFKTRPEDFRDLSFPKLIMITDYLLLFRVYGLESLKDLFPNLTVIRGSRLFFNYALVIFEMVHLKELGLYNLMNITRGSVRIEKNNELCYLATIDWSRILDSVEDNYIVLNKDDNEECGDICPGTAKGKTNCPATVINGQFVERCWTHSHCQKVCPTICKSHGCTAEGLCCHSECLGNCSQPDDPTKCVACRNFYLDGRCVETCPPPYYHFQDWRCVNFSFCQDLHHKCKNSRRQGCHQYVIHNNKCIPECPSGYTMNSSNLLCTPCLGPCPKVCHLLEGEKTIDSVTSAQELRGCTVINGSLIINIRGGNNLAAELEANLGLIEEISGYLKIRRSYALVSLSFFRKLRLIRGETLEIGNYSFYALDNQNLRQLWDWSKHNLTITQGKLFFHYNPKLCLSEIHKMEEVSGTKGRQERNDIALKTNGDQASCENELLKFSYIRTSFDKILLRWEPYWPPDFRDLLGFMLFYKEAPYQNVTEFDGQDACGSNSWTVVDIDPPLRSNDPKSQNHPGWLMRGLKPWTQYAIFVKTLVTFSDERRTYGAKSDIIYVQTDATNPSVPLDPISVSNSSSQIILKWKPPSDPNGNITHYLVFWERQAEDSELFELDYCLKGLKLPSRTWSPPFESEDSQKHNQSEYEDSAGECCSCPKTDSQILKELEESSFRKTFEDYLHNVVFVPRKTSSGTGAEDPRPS
# T2 sequence (P06213 763-1382 limits assumed): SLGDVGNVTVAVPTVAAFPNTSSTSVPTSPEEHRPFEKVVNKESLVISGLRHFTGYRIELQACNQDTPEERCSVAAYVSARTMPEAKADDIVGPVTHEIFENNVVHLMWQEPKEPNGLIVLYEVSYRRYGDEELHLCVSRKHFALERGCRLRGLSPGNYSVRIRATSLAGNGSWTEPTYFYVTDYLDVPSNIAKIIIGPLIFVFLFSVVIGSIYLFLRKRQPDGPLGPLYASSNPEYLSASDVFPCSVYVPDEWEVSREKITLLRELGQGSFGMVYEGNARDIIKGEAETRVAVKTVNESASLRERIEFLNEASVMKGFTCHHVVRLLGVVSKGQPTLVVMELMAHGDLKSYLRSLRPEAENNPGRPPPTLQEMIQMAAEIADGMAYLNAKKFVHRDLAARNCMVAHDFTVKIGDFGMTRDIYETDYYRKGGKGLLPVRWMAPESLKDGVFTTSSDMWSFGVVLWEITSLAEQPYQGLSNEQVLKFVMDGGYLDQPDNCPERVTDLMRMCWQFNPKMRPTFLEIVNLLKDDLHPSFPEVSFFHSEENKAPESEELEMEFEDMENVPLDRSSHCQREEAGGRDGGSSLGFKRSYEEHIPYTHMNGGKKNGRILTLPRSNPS
# T3 sequence (P12931 2-536 limits assumed): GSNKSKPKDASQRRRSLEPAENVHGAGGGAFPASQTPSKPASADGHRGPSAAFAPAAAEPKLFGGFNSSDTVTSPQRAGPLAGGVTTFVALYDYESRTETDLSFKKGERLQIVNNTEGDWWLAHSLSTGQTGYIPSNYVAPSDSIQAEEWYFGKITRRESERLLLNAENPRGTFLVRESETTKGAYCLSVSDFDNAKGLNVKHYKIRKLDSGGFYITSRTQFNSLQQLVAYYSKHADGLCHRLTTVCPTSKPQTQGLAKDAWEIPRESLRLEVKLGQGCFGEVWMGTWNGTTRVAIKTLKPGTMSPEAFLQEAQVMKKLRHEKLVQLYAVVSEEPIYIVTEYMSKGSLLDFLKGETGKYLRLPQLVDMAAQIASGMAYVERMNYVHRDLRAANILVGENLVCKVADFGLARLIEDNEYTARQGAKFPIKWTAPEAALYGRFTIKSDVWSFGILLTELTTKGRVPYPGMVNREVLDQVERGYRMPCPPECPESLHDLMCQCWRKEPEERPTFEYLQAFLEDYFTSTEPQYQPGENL
compound,measurement,setting,value
CNc1cc2c(Nc3cccc(C)c3)ncnc2cn1,IC50,[1],23 nM
same,IC50,[2],0.45 nM
same,T/C,Mus musculus [3],68%
same,T-C,Mus musculus [4],2 days
same,Weight change,Mus musculus [5],-0.9 g
CN(C)CCNc1cc2c(Nc3cccc(Br)c3)ncnc2cn1,Net cell kill,Mus musculus [6],-1.3 log10
same,IC50,[1],43 nM
same,IC50,[7],> 50000 nM
same,T/C,Mus musculus [8],47%
same,IC50,[2],1.1 nM
same,Weight change,A-431 [9],-1.4 g
same,Net cell kill,Mus musculus [10],-1 log10
same,T-C,Mus musculus [11],3.3 days
same,IC50,Insulin receptor [12],> 50000 nM
same,IC50,[13],379 nM
same,IC50,[14],> 50000 nM
same,IC50,[15],> 50000 nM
same,Weight change,Mus musculus [16],Weight gain
same,Weight change,Mus musculus [17],-1.1 g
same,IC50,[18],43 nM
same,T/C,A-431 [19],66%
same,Net cell kill,A-431 [20],-0.5 log10
same,T-C,A-431 [21],4.7 days
same,T/C,Mus musculus [22],43%
same,IC50,[23],1.1 nM
same,T-C,Mus musculus [24],1.1 days
same,S,[25]; buffer,> 48 mM
CNc1cc2c(Nc3cccc(Br)c3)ncnc2cn1,T/C,A-431 [26],38%
same,T/C,MCF7 [27],14%
same,Weight change,A-431 [28],-0.8 g
same,Net cell kill,Mus musculus [29],-1.3 log10
same,T-C,MCF7 [30],15.2 days
same,T-C,Mus musculus [31],1.2 days
same,T-C,A-431 [32],16 days
same,Net cell kill,MCF7 [33],-0.1 log10
same,log net cell kill,Mus musculus [34],-1
same,T/C,A-431 [35],41%
same,T/C,Mus musculus [36],67%
same,Weight change,MCF7 [37],-0.2 g
same,IC50,[13],52 nM
same,T/C,MCF7 [38],27%
same,T/C,SK-OV-3 [39],67%
same,Weight change,Mus musculus [40],Weight gain
same,Weight change,A-431 [41],-1.3 g
same,T-C,A-431 [42],8.4 days
same,Weight change,SK-OV-3 [43],-1.6 g
same,T-C,Mus musculus [4],3.7 days
same,T/C,Mus musculus [44],38%
same,T-C,SK-OV-3 [45],0.8 days
same,Weight change,MCF7 [46],Weight gain
same,IC50,[18],13 nM
same,Weight change,Mus musculus [5],-0.1 g
same,T-C,MCF7 [47],11.2 days
same,solubility,[25],0.1 mM
CCN(CC)CC(O)CNc1cc2c(Nc3cccc(Br)c3)ncnc2cn1 (centres undefined),Weight change,Mus musculus [48],-0.9 g
same,IC50,[1],28 nM
same,T/C,MCF7 [27],77%
same,T/C,Mus musculus [8],94%
same,Log net cell kill,Mus musculus [49],-0.5 log10
same,IC50,[2],4.6 nM
same,Weight change,A-431 [9],-0.7 g
same,Net cell kill,Mus musculus [10],-0.9 log10
same,Net cell kill,MCF7 [33],-0.6 log10
same,T-C,Mus musculus [11],5 days
same,Weight change,MCF7 [37],-0.3 g
same,IC50,[13],1100 nM
same,IC50,[50],> 50000 nM
same,Weight change,Mus musculus [16],Weight gain
same,IC50,Insulin receptor [51],> 50000 nM
same,IC50,[18],28 nM
same,T/C,A-431 [19],62%
same,T-C,A-431 [21],5 days
same,IC50,[52],> 50000 nM
same,T/C,Mus musculus [22],44%
same,IC50,[23],4.6 nM
same,T-C,MCF7 [47],3.3 days
same,IC50,[53],> 50000 nM
same,T-C,Mus musculus [24],0 days
same,solubility,[25],36 mM
